The structures appear in SMILES notation.

This assay has as its target Sodium- and chloride-dependent GABA transporter 1 (Mus musculus) (UniProt P31648). As to the kind of experiment: Inhibition of NO711 binding to mouse GAT1 expressed in HEK293 cell membranes assessed as residual binding at 1 uM preincubated for 4 hrs followed by NO711 addition and measured after 40 mins by LC-ESI-MS/MS analysis relative to control. The method, boiled down:
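Single hydrazones formed in situ in the presence of mouse GAT1 from one aldehyde (1.0 µM) and hydrazine (200 µM). Formation ran 4 h, then NO711 MS marker was added for 40 min. Specifically bound NO711 was freed from the target and quantified by LC-ESI-MS/MS. Results are % remaining specific binding, means±SD of four replicates.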
For `O=C(O)[C@H]1CNC[C@@H](CN/N=C/c2ccccc2-c2cccnc2)C1` (racemic), the Activity was 93%.

As for `O=C(O)[C@H]1CNC[C@@H](CN/N=C/c2sccc2-c2ccc(Cl)cc2Cl)C1` (racemic), the Activity amounted to 81%.

For the molecule `O=C(O)[C@H]1CNC[C@@H](CN/N=C/c2ccccc2-c2cc(F)cc(F)c2)C1` (racemic), the Activity turned out to be 90%.

For `COc1cccc(F)c1-c1ccccc1/C=N/NC[C@@H]1CNC[C@H](C(=O)O)C1` (racemic), the Activity came out at 70%.

For the molecule `Cc1ccc(-c2ccsc2C=O)cc1`, the Activity turned out to be 109%.

`Cc1ccsc1-c1ccccc1C=O`: the Activity was 105%.

Take `O=C(O)[C@H]1CNC[C@@H](CCN/N=C/c2ccc(-c3ccc(F)c(C(F)(F)F)c3)o2)C1` (racemic): the Activity came out at 72%.

With `O=C(O)[C@H]1CNC[C@@H](CN/N=C/c2cccc(-c3ccccc3)c2)C1` (racemic), the Activity is 52%.

Consider `COc1ccccc1/C=N/NC[C@@H]1CNC[C@H](C(=O)O)C1` (racemic), for which the Activity amounted to 85%.

`O=Cc1ccc(-c2cc(C(F)(F)F)cc(C(F)(F)F)c2)o1`: the Activity came to 103%.

For `COc1cc(/C=N/NCC[C@@H]2CNC[C@H](C(=O)O)C2)cc(OC)c1O` (racemic), the Activity came to 62%.

Consider `O=Cc1ccc(-c2ccn[nH]2)o1`, for which the Activity worked out at 93%.

For the molecule `O=Cc1ccccc1-c1cc(F)ccc1F`, the Activity was found to be 98%.

On to `O=C(O)[C@H]1CNC[C@@H](CN/N=C/c2cnc(-c3cccc4ccccc34)nc2)C1` (racemic), for which the Activity came out at 61%.

`O=Cc1sccc1-c1ccc(Cl)cc1Cl`: the Activity was 116%.

As for `O=C(O)[C@H]1CNC[C@@H](CN/N=C/c2ccc(-c3ccccc3C(F)(F)F)o2)C1` (racemic), the Activity came to 49%.

As for `O=C(O)[C@H]1CNC[C@@H](CN/N=C/c2ccc(-c3ccccc3)[nH]2)C1` (racemic), the Activity was 85%.

`Cn1c(C=O)ccc1-c1ccc(Cl)cc1`: the Activity stood at 101%.

With `O=Cc1cccn1-c1ccc(C(F)(F)F)cc1`, the Activity is 87%.

With `O=Cc1sccc1-n1cccc1`, the Activity stood at 82%.

As to `O=Cc1cnc(SCc2ccccc2)nc1`, the Activity came to 116%.

Turning to `O=C(O)[C@H]1CNC[C@@H](CN/N=C/c2cnc(N3CCCCC3)nc2)C1` (racemic), the Activity was 69%.

As to `Cn1cnnc1Sc1ccc(/C=N/NCC[C@@H]2CNC[C@H](C(=O)O)C2)o1` (racemic), the Activity amounted to 73%.

Regarding `O=C(O)[C@H]1CNC[C@@H](CCN/N=C/c2ccco2)C1` (racemic), the Activity came out at 60%.

Regarding `O=Cc1cc(Br)co1`, the Activity turned out to be 126%.

Consider `O=C(O)[C@H]1CNC[C@@H](CCN/N=C/c2ccc(-c3cccc(Cl)c3)o2)C1` (racemic), for which the Activity came to 69%.

`O=Cc1cnc(-c2ccc3ccccc3c2)nc1`: the Activity turned out to be 110%.

On to `Cc1ccc(-c2cccc(C=O)c2)cc1`, for which the Activity amounted to 104%.

With `O=Cc1cccs1`, the Activity was found to be 118%.

Consider `O=Cc1ccc(C#Cc2ccccc2)s1`, for which the Activity stood at 90%.

For the molecule `O=C(O)[C@H]1CNC[C@@H](CN/N=C/c2ccc(-c3ccc(Cl)cc3)s2)C1` (racemic), the Activity was found to be 75%.

`O=Cc1ccc(-c2ccccc2)[nH]1`: the Activity is 98%.

For `O=C(O)[C@H]1CNC[C@@H](CN/N=C/c2ccc(-c3ccccc3Br)o2)C1` (racemic), the Activity worked out at 36%.

As to `O=Cc1cccc(Oc2ccccc2)c1`, the Activity came out at 109%.

With `Cc1ccccc1-c1ccsc1/C=N/NCC[C@@H]1CNC[C@H](C(=O)O)C1` (racemic), the Activity came to 64%.

On to `O=Cc1sccc1-c1ccccc1`, for which the Activity amounted to 113%.

In the case of `O=Cc1cccc(-c2ccc(F)cc2)c1`, the Activity stood at 122%.

For the molecule `O=C(O)[C@H]1CNC[C@@H](CN/N=C/c2ccc(-c3ccc(Cl)cc3F)o2)C1` (racemic), the Activity is 67%.

On to `COc1ccc(F)cc1-c1ccccc1/C=N/NC[C@@H]1CNC[C@H](C(=O)O)C1` (racemic), for which the Activity came out at 72%.

As to `COc1cc(F)ccc1-c1ccccc1/C=N/NC[C@@H]1CNC[C@H](C(=O)O)C1` (racemic), the Activity was 80%.

Turning to `O=Cc1sccc1-c1ccccc1F`, the Activity came to 121%.

Turning to `Cc1ccc(-c2ccsc2C=O)c(C)c1`, the Activity was 124%.

For the molecule `O=Cc1cncnc1`, the Activity was determined as 118%.

For `O=Cc1ccc(-c2ccccc2)s1`, the Activity was determined as 112%.

Turning to `O=C(O)[C@H]1CNC[C@@H](CN/N=C/c2sccc2-c2ccccc2)C1` (racemic), the Activity stood at 85%.

As for `O=C(O)[C@H]1CNC[C@@H](CN/N=C/c2sccc2-c2ccccc2Cl)C1` (racemic), the Activity came to 84%.

Turning to `O=Cc1ccc([N+](=O)[O-])cc1`, the Activity is 113%.

Regarding `O=Cc1sccc1-c1ccccc1Cl`, the Activity is 121%.

With `O=C(O)[C@H]1CNC[C@@H](CCN/N=C/c2ccc(-c3cc(C(F)(F)F)cc(C(F)(F)F)c3)o2)C1` (racemic), the Activity turned out to be 76%.

With `O=C(O)[C@H]1CNC[C@@H](CN/N=C/c2ccccc2-c2cccs2)C1` (racemic), the Activity was determined as 87%.

`O=C(O)[C@H]1CNC[C@H](CN/N=C/c2cccn2-c2ccc(C(F)(F)F)cc2)C1` (racemic): the Activity was > 50%.

Take `O=C(O)[C@H]1CNC[C@@H](CN/N=C/c2cncnc2)C1` (racemic): the Activity amounted to 64%.

On to `O=C(O)[C@H]1CNC[C@@H](CN/N=C/c2ccc(Br)o2)C1` (racemic), for which the Activity came to 55%.

Regarding `O=C(O)[C@H]1CNC[C@H](CCN/N=C/c2cccn2-c2ccc(C(F)(F)F)cc2)C1` (racemic), the Activity is > 50%.

As for `O=C(O)[C@H]1CNC[C@@H](CN/N=C/c2ccccc2-c2ccc(F)cc2F)C1` (racemic), the Activity amounted to 66%.

For the molecule `O=C(O)[C@H]1CNC[C@@H](CN/N=C/c2sccc2-c2ccc(F)cc2F)C1` (racemic), the Activity stood at 80%.

Consider `O=C(O)[C@H]1CNC[C@@H](CN/N=C/c2ccc([N+](=O)[O-])cc2)C1` (racemic), for which the Activity was determined as 83%.

In the case of `COc1ccc(C=O)cc1`, the Activity stood at 98%.

In the case of `O=C(O)[C@H]1CNC[C@@H](CCN/N=C/c2ccccc2-n2cccc2)C1` (racemic), the Activity turned out to be 82%.

`O=C(O)[C@H]1CNC[C@H](CN/N=C/c2csc3ccccc23)C1` (racemic): the Activity is > 50%.

For the molecule `O=C(O)[C@H]1CNC[C@@H](CN/N=C/c2ccccc2-n2cccc2)C1` (racemic), the Activity turned out to be 91%.

With `O=C(O)[C@H]1CNC[C@@H](CCN/N=C/c2ccc(-c3ccccc3C(F)(F)F)o2)C1` (racemic), the Activity worked out at 60%.

For `O=Cc1cnc(-c2ccccn2)nc1`, the Activity was determined as 106%.

In the case of `O=Cc1cnc(-c2ccco2)nc1`, the Activity is 118%.

As for `O=Cc1ccc(-c2ccccc2Cl)o1`, the Activity was 99%.

Consider `O=Cc1ccc(-c2ccc(Cl)cc2[N+](=O)[O-])o1`, for which the Activity was 72%.

As to `O=Cc1ccc(-c2ccccc2C(F)(F)F)o1`, the Activity turned out to be 90%.

On to `O=C(O)[C@H]1CNC[C@@H](CCN/N=C/c2cnc(-c3ccccn3)nc2)C1` (racemic), for which the Activity stood at 83%.

As for `O=C(O)[C@H]1CNC[C@H](CCN/N=C/c2ccc(-c3ccccc3OC(F)(F)F)o2)C1` (racemic), the Activity was > 50%.

Turning to `O=C(O)[C@H]1CNC[C@@H](CN/N=C/c2sccc2-n2cccc2)C1` (racemic), the Activity is 86%.

Consider `O=Cc1cnc(-c2cccs2)nc1`, for which the Activity was 103%.

As to `O=C(O)[C@H]1CNC[C@@H](CN/N=C/c2cnc(-c3ccco3)nc2)C1` (racemic), the Activity was determined as 73%.

Take `O=Cc1ccc(-c2ccc(Cl)cc2)o1`: the Activity turned out to be 75%.

With `O=C(O)[C@H]1CNC[C@@H](CN/N=C/c2ccc(-c3ccccc3Cl)o2)C1` (racemic), the Activity amounted to 48%.

For `O=Cc1ccc(-c2ccccc2Br)o1`, the Activity is 129%.

Regarding `O=C(O)[C@H]1CNC[C@@H](CCN/N=C/c2csc3ccccc23)C1` (racemic), the Activity came out at 75%.

Regarding `O=C(O)[C@H]1CNC[C@@H](CN/N=C/c2ccc(I)o2)C1` (racemic), the Activity worked out at 69%.

Turning to `O=Cc1ccc(I)o1`, the Activity was 115%.

As for `O=Cc1ccc(-c2cccc(Cl)c2)o1`, the Activity stood at 103%.

For `Cc1ccsc1-c1sc(/C=N/NC[C@@H]2CNC[C@H](C(=O)O)C2)cc1C` (racemic), the Activity stood at 74%.

As for `O=Cc1ccc[nH]1`, the Activity turned out to be 107%.

For `O=Cc1csc2ccccc12`, the Activity came to 77%.

In the case of `O=C(O)[C@H]1CNC[C@H](CN/N=C/c2ccc(-c3ccccc3OC(F)(F)F)o2)C1` (racemic), the Activity is > 50%.

As for `O=C(O)[C@H]1CNC[C@@H](CN/N=C/c2ccc(-c3ccn[nH]3)o2)C1` (racemic), the Activity was 81%.

With `O=C(O)[C@H]1CNC[C@@H](CCN/N=C/c2ccc(C#Cc3ccccc3)s2)C1` (racemic), the Activity is 71%.

As for `O=C(O)[C@H]1CNC[C@@H](CN/N=C/c2cccs2)C1` (racemic), the Activity is 67%.

In the case of `Cn1cnnc1Sc1ccc(/C=N/NC[C@@H]2CNC[C@H](C(=O)O)C2)o1` (racemic), the Activity is 84%.

On to `COc1ccccc1C=O`, for which the Activity was found to be 108%.

In the case of `O=C(O)[C@H]1CNC[C@@H](CN/N=C/c2ccc(-c3ccc(Cl)cc3Cl)o2)C1` (racemic), the Activity came to 40%.

Regarding `O=C(O)[C@H]1CNC[C@H](CCN/N=C/c2sccc2-n2cccc2)C1` (racemic), the Activity was > 50%.

Regarding `O=Cc1cccc(-c2ccccc2)c1`, the Activity came to 111%.

On to `O=Cc1ccc(-c2ccccc2)o1`, for which the Activity is 82%.

`Cc1ccsc1-c1ccccc1/C=N/NCC[C@@H]1CNC[C@H](C(=O)O)C1` (racemic): the Activity is 61%.

Source of the values: ChEMBL document CHEMBL4371014, “Novel Allosteric Ligands of γ-Aminobutyric Acid Transporter 1 (GAT1) by MS Based Screening of Pseudostatic Hydrazone Libraries” (J Med Chem, 2018).
